Values after ≈ are worked out from the molar mass of the structure shown.

In the first data set the test system is Mycobacterium tuberculosis. The experiment in a line: Antitubercular activity against Mycobacterium tuberculosis H37Rv after 30 days by agar microdilution method. The class given is functional.
Conditions: not given
In short, it runs like this:
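Compound dissolved in DMSO; two-fold dilutions added to Middlebrook 7H10 with OADC in slanted tubes, preincubated 24 h at 37 °C. Tubes then streaked with 5 × 10⁵ bacilli of H37Rv harvested from L–J culture into 0.85% saline with 0.05% Tween-80. Incubated 30 days at 37 °C. MIC is the lowest concentration giving complete inhibition of colonies, judged against drug-free control tubes.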
On to `COc1cc(COc2ccc(C(=O)C3CC3)cc2)ccc1OCCN(C(C)C)C(C)C`, for which the MIC was above 12.5 µg/mL.

`O=C(c1ccc(OCc2cccc([N+](=O)[O-])c2)cc1)C1CC1` registered an MIC of 6.25 µg/mL (≈ 21 µM).

With `CCCCN(CCCC)CCOc1ccc(C(=O)C2CC2)cc1`, the MIC was above 12.5 µg/mL.

Take `COc1cc(COc2ccc(C(=O)C3CC3)cc2)ccc1OCCN1CCCCC1`: the MIC is above 12.5 µg/mL.

The compound `OC(c1ccc(OCc2ccc(OCCN3CCCCC3)cc2)cc1)C1CC1` (configuration not stated) yielded an MIC of 3.12 µg/mL (≈ 8.18 µM).

`CCCCN(CCCC)CCOc1ccc(C(O)C2CC2)cc1` (configuration not stated): the lowest concentration to inhibit growth (MIC) was 12.5 µg/mL (≈ 39.1 µM).

`O=C(c1ccc(OCc2ccc(OCCN3CCCCC3)cc2)cc1)C1CC1` had an MIC of 12.5 µg/mL (≈ 32.9 µM).

The compound `OC(c1ccc(OCc2cccc(OCCN3CCCCC3)c2)cc1)C1CC1` (configuration not stated) came in with an MIC of 6.25 µg/mL (≈ 16.4 µM).

Regarding `COc1cc(COc2ccc(C(O)C3CC3)cc2)ccc1OCCN1CCCCC1` (configuration not stated), the MIC stood at 6.25 µg/mL (≈ 15.2 µM).

Regarding `O=C(c1ccc(OCc2ccc(Br)cc2)cc1)C1CC1`, the lowest concentration to inhibit growth (MIC) was 6.25 µg/mL (≈ 18.9 µM).

As to `COc1cc(COc2ccc(C(O)C3CC3)cc2)ccc1OCCN(C(C)C)C(C)C` (configuration not stated), the minimum inhibitory concentration (MIC) was above 12.5 µg/mL.

In the case of `CN(C)CCOc1ccc(COc2ccc(C(O)C3CC3)cc2)cc1` (configuration not stated), the MIC was determined as 3.12 µg/mL (≈ 9.14 µM).

For `O=C(c1ccc(OCc2cccc(Br)c2)cc1)C1CC1`, the MIC came out at 12.5 µg/mL (≈ 37.7 µM).

Regarding `CC(C)N(CCOc1ccc(COc2ccc(C(O)C3CC3)cc2)cc1)C(C)C` (configuration not stated), the MIC was 12.5 µg/mL (≈ 31.4 µM).

Another data set concerns Mycobacterium tuberculosis. Put plainly: Antitubercular activity against Mycobacterium tuberculosis H37Rv infected in swiss mouse assessed as increase in mean survival time at 25 mg/kg, po qd for 28 days measured on day 30 relative to control. The class given is functional.
Conditions: not given
In short, it runs like this:
(§1)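 Outbred female Swiss mice (18–20 g) infected i.v. via lateral vein with 10⁷ CFU H37Rv; groups of 10 formed next day. Test compound given as aqueous suspension at 100 mg/kg, INH at 25 mg/kg; placebo given to infected controls. All dosing oral, daily for 28 days. Mean survival time and % survivors scored at days 30 and 40; lung bacillary load per g determined on day 30.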
`NNC(=O)c1ccncc1` [ISONIAZID]: the MST was 30.

Tested on in the next data set: not listed separately
The experiment in a line: Selectivity index, ratio of IC50 for african green monkey Vero cells to MIC for Mycobacterium tuberculosis H37Rv. The class given is functional.
Conditions: not given
In short, it runs like this: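 Vero cells seeded at 10,000/well in DMEM with antibiotics and 10% FBS, allowed to adhere overnight (37 °C, 5% CO₂). […] MTS added for 2 h, absorbance read at 490 nm, with DMSO wells taken as 100% survival. IC50 divided by H37Rv agar MIC.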
For the compound `OC(c1ccc(OCc2ccc(OCCN3CCCCC3)cc2)cc1)C1CC1` (configuration not stated), the “Selectivity Index” value was above 10.

`CN(C)CCOc1ccc(COc2ccc(C(O)C3CC3)cc2)cc1` (configuration not stated): the “Selectivity Index” value was above 10.

Tested on in the next data set: not listed separately
Put plainly: Chemical stability of the compound in HCl at […] assessed as compound remaining after 3 hrs by HPLC analysis. To be noted: HCl solution; read-out: Stability. The class given is physicochemical. In short, it runs like this: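 Compound held in 0.1N HCl (gastric pH) at ambient temperature for up to 3 h and analysed by HPLC on a CN column (250 mm × 4 mm, 5 µm) at 25 ± 3 °C with PDA detection. Intact parent was followed by its peak, and degradation products by their retention times.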
As for `OC(c1ccc(OCc2ccc(OCCN3CCCCC3)cc2)cc1)C1CC1` (configuration not stated), the remaining at 3 h was below 70%.

Tested on in the next data set: not listed separately
Put plainly: Selectivity index, ratio of IC50 for mouse BMDM to MIC for Mycobacterium tuberculosis H37Rv. In kind it is functional.
Conditions: not given
A digest of the protocol:
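Bone-marrow cells flushed with DMEM containing 10% FBS, 15% L-929 conditioned supernatant and non-essential amino acids. Seeded at 10⁵/well and grown 5 days, medium changed every 3rd day. Compounds added in antibiotic-free FBS-DMEM for 48 h. MTS added for 2 h, A490 read, DMSO wells taken as 100%. IC50 divided by H37Rv MIC.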
As for `OC(c1ccc(OCc2ccc(OCCN3CCCCC3)cc2)cc1)C1CC1` (configuration not stated), the Selectivity Index is above 10.

As to `CN(C)CCOc1ccc(COc2ccc(C(O)C3CC3)cc2)cc1` (configuration not stated), the Selectivity Index was above 10.

Tested on in another data set: not listed separately
The experiment in a line: Cytotoxicity against mouse BMDM after 48 hrs by MTS assay. The class given is cell-based.
Conditions: not given
A digest of the protocol:
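Mouse bone-marrow cells were flushed into DMEM with 10% FBS, 15% L-929 conditioned supernatant and non-essential amino acids. They were plated at 10⁵/well and cultured 5 days at 37 °C, 5% CO₂, with medium changed every 3rd day. Graded compound concentrations were added in antibiotic-free FBS-DMEM for 48 h. MTS was added for 2 h and A490 read, with DMSO wells taken as 100% survival.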
For `OC(c1ccc(OCc2ccc(OCCN3CCCCC3)cc2)cc1)C1CC1` (configuration not stated), the IC50 was above 50 µg/mL.

As to `CN(C)CCOc1ccc(COc2ccc(C(O)C3CC3)cc2)cc1` (configuration not stated), the IC50 was above 50 µg/mL.

The subject of a further data set is Mycobacterium tuberculosis. Put plainly: Antitubercular activity against Mycobacterium tuberculosis H37Rv infected in swiss mouse assessed as increase mouse survival at 25 mg/kg, po qd for 28 days measured on day 40 relative to control. In kind it is functional.
Conditions: not given
A digest of the protocol: as §1
For `NNC(=O)c1ccncc1` [ISONIAZID], the survival at 25 mg/kg came to 100%.

The next data set has as its system Mycobacterium tuberculosis. The experiment in a line: Antitubercular activity against Mycobacterium tuberculosis H37Rv infected in swiss mouse assessed as decrease in bacilli load in lungs at 100 mg/kg, po qd for 28 days measured on day 30. In kind it is functional.
Conditions: not given
A digest of the protocol: as §1
For the compound `OC(c1ccc(OCc2ccc(OCCN3CCCCC3)cc2)cc1)C1CC1` (configuration not stated), the Activity amounted to 9 ×10⁷ /g.

A further data set deals with Mycobacterium tuberculosis. Put plainly: Antitubercular activity against Mycobacterium tuberculosis H37Rv infected in swiss mouse assessed as increase in mean survival time at 100 mg/kg, po qd for 28 days measured on day 30. In kind it is functional.
Conditions: not given
In short, it runs like this:
as §1
Take `OC(c1ccc(OCc2ccc(OCCN3CCCCC3)cc2)cc1)C1CC1` (configuration not stated): the MST is 27.5.

For the compound `CN(C)CCOc1ccc(COc2ccc(C(O)C3CC3)cc2)cc1` (configuration not stated), the MST worked out at 12.85.

The next data set relates to Mycobacterium tuberculosis. The experiment in a line: Antitubercular activity against Mycobacterium tuberculosis H37Rv infected in mouse BMDM assessed as reduction in intracellular CFU at 5 times MIC after 4 weeks relative to control.
Conditions: not given
In kind it is functional. More on the design: scale not given: the % may be the effect or the level left. A digest of the protocol: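 Murine bone-marrow macrophages cultured 5 days, then infected 3 h with 5 × 10⁶ H37Rv in antibiotic-free DMEM/10% FBS. Extracellular bacteria washed off, and compound added at 5× MIC. After 4 days at 37 °C, 5% CO₂, cells lysed with 0.1% saponin. Lysates serially diluted in saline and plated on 7H11; colonies counted after 4 weeks at 37 °C.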
Consider `OC(c1ccc(OCc2ccc(OCCN3CCCCC3)cc2)cc1)C1CC1` (configuration not stated), for which the Activity is given as 98%.

With `CN(C)CCOc1ccc(COc2ccc(C(O)C3CC3)cc2)cc1` (configuration not stated), the Activity worked out at 80%.

For the next data set, the system named is Mycobacterium tuberculosis. Put plainly: Antitubercular activity against Mycobacterium tuberculosis H37Rv infected in swiss mouse assessed as increase mouse survival at 100 mg/kg, po qd for 28 days measured on day 40 relative to control. The class given is functional.
Conditions: not given
In short, it runs like this: as §1
As to `OC(c1ccc(OCc2ccc(OCCN3CCCCC3)cc2)cc1)C1CC1` (configuration not stated), the survival at 100 mg/kg turned out to be 25%.

The next data set relates to Mycobacterium tuberculosis. The experiment in a line: Antitubercular activity against Mycobacterium tuberculosis H37Rv infected in swiss mouse assessed as increase mouse survival at 25 mg/kg, po qd for 28 days measured on day 30 relative to control. The class given is functional.
Conditions: not given
In short, it runs like this:
as §1
Consider `NNC(=O)c1ccncc1` [ISONIAZID], for which the survival at 25 mg/kg was 100%.

Another data set relates to Mycobacterium tuberculosis. The experiment in a line: Antitubercular activity against drug-susceptible Mycobacterium tuberculosis clinical isolate1 after 30 days by agar microdilution method. In kind it is functional.
Conditions: not given
`OC(c1ccc(OCc2ccc(OCCN3CCCCC3)cc2)cc1)C1CC1` (configuration not stated) gave an MIC above 12.5 µg/mL.

The next data set relates to Mycobacterium tuberculosis. The experiment in a line: Antitubercular activity against Mycobacterium tuberculosis H37Rv infected in swiss mouse assessed as increase in mean survival time at 100 mg/kg, po qd for 28 days measured on day 40. In kind it is functional.
Conditions: not given
A digest of the protocol: as §1
As to `OC(c1ccc(OCc2ccc(OCCN3CCCCC3)cc2)cc1)C1CC1` (configuration not stated), the MST is reported as 31.62.

A further data set deals with Mycobacterium tuberculosis. Put plainly: Antitubercular activity against Mycobacterium tuberculosis H37Rv infected in swiss mouse assessed as increase mouse survival at 100 mg/kg, po qd for 28 days measured on day 30 relative to control.
Conditions: not given
The class given is functional. In short, it runs like this: as §1
Turning to `OC(c1ccc(OCc2ccc(OCCN3CCCCC3)cc2)cc1)C1CC1` (configuration not stated), the survival at 100 mg/kg worked out at 50%.

In the next data set the test system is Mycobacterium tuberculosis. The experiment in a line: Antitubercular activity against Mycobacterium tuberculosis H37Rv infected in swiss mouse assessed as increase in mean survival time at 25 mg/kg, po qd for 28 days measured on day 40.
Conditions: not given
In kind it is functional. In short, it runs like this: as §1
In the case of `NNC(=O)c1ccncc1` [ISONIAZID], the MST came out at 40.

The subject of another data set is Mycobacterium tuberculosis. The experiment in a line: Antitubercular activity against drug-susceptible Mycobacterium tuberculosis clinical isolate2 after 30 days by agar microdilution method. In kind it is functional.
Conditions: not given
`OC(c1ccc(OCc2ccc(OCCN3CCCCC3)cc2)cc1)C1CC1` (configuration not stated) registered a minimum inhibitory concentration (MIC) above 12.5 µg/mL.

The test system of a further data set is Vero. The experiment in a line: Cytotoxicity against african green monkey Vero cells after 24 hrs by MTS assay. The class given is cell-based. To be noted: Chlorocebus sabaeus. In short, it runs like this: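 Vero cells were seeded at 10,000/well in DMEM with antibiotics and 10% FBS and left to adhere overnight at 37 °C, 5% CO₂. […] MTS was then added for 2 h and A490 read, with DMSO wells taken as 100% survival.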
The compound `OC(c1ccc(OCc2ccc(OCCN3CCCCC3)cc2)cc1)C1CC1` (configuration not stated) showed an IC50 above 50 µg/mL.

Take `CN(C)CCOc1ccc(COc2ccc(C(O)C3CC3)cc2)cc1` (configuration not stated): the IC50 is above 50 µg/mL.

The values are drawn from ChEMBL document CHEMBL1629520, “Synthesis and optimization of antitubercular activities in a series of 4-(aryloxy)phenyl cyclopropyl methanols” (Eur J Med Chem, 2010).
